Reference: PMC11495195 (Drug Design, Development and Therapy, 2024)

What was measured:
[1] = biological target: PDHK1 (Homo sapiens, UniProt Q15118); test: In vitro PDHK activity assay; assay type: biochemical; conditions: read-out: Inhibition% at 10 µM, PDHK1, 10 µM; mean ± SD (n = 5)
[2] = In vitro liver microsome stability, human; assay type: in vitro ADME; conditions: human liver microsomes; mean ± SD (n = 5)
How it was run: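 Test compound at 20 μM final was incubated with 0.5 mg/mL human or mouse liver microsomes and NADPH in 0.1 M phosphate buffer for 30 min at 37°C. The reaction was quenched with 2 volumes of cold acetonitrile plus internal standard, held overnight at −20°C and centrifuged. Supernatant was analysed by UPLC-MS/MS. 6-Hydroxycoumarin was the positive control; a no-NADPH blank was the negative control.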

[3] = Body weight and side-effects in H1299 xenograft mice; assay type: in vivo; conditions: 6 mg/kg intraperitoneal; for body weight change: after 21 days of administration
How it was run: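 Female BALB/c nude mice, 5 weeks old, kept pathogen-free, received 1.4 × 10^6 NCI-H1299 cells subcutaneously. At about 75 mm3 tumours, mice were randomised (n = 5). Dosing was intraperitoneal at 6 mg/kg: vehicle (2% DMSO, 30% PEG-400, 68% ddH2O) or test compound daily for 21 days, doxorubicin every 3 days. Body weight was weighed every 3 days; mean ± SEM.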

Chain of PDHK1 (Q15118 29-436): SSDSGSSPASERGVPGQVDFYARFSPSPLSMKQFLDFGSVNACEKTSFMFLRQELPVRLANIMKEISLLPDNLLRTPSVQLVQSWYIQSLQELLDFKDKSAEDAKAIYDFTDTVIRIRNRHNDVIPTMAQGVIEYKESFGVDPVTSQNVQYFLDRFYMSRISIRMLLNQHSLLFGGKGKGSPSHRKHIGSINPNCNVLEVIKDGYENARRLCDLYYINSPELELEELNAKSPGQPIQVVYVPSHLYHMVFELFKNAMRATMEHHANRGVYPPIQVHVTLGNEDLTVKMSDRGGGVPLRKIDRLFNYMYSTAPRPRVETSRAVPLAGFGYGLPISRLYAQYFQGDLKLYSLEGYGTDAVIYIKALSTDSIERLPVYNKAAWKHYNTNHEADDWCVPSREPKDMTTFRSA

Row | inhibition at 10 µM [1] [%] | CLint [2] [µL/min/mg] | Compound | other side-effects ([3]; 21 days) | body weight change [3]
1 | 26.5 to 30.1 |  | O=C1c2ccccc2C(=O)c2c(Oc3ccc(C(=O)C(Cl)Cl)cc3[N+](=O)[O-])cccc21 [Compound 18, 1-(4-(2,2-Dichloroacetyl)-2-nitrophenoxy)anthracene-9,10-dione] |  | 
2 |  | 29.7 | CC(C)Oc1ccc(S(=O)(=O)c2ccc(Oc3cc(OCC(N)=O)c(C(=O)C(Cl)Cl)cc3[N+](=O)[O-])cc2)cc1 [Compound 32, 2-(2-(2,2-Dichloroacetyl)-5-(4-((4-isopropoxyphenyl)sulfonyl)phenoxy)-4-nitrophenoxy)acetamide] | No other side-effects were observed | decreased very little
3 |  |  | COc1cccc2c1C(=O)c1c(O)c3c(c(O)c1C2=O)C[C@@](O)(C(=O)CO)C[C@@H]3O[C@H]1C[C@H](N)[C@H](O)[C@H](C)O1 [DOX, doxorubicin, reference compound] |  | significant body weight loss
